ChEMBL document CHEMBL4689842, “EUbOPEN Chemogenomics Library wave 1” (2021)

System: HEK-293T
Assay: Multiplex assay against HEK293T;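 as to Population Tubulin-Different-Phenotype (%): share of the cells with healthy nuclei that show this phenotype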
Assay type: toxicity, cell-based
Conditions: human
Outline: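 Tubulin, mitochondrial-mass and membrane-permeability phenotypes are per cents of healthy-nucleus cells. Cells were gated by CellPathfinder machine learning into Hoechst high-intensity objects or normal cells, normal cells into healthy, pyknosed or fragmented nuclei, and pyknosed cells into mitotic or apoptotic. Before that, live cells stained at seeding with Hoechst33342, BioTracker Green Microtubule Cytoskeleton Dye, MitoTracker Red and Annexin V Alexa Fluor 680 were imaged on a CQ1 microscope at 37°C and 5% CO2 after compound addition.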

[1] = 12 h, 1 µM, compound concentration 1 uM, replicate 1
[2] = 12 h, 1 µM, compound concentration 1 uM, replicate 2
[3] = 12 h, 10 µM, compound concentration 10 uM, replicate 1
[4] = 12 h, 10 µM, compound concentration 10 uM, replicate 2
[5] = 24 h, 1 µM, compound concentration 1 uM, replicate 1
[6] = 24 h, 1 µM, compound concentration 1 uM, replicate 2
[7] = 24 h, 10 µM, compound concentration 10 uM, replicate 1
[8] = 24 h, 10 µM, compound concentration 10 uM, replicate 2
[9] = 48 h, 1 µM, compound concentration 1 uM, replicate 1
[10] = 48 h, 1 µM, compound concentration 1 uM, replicate 2
[11] = 48 h, 10 µM, compound concentration 10 uM, replicate 1
[12] = 48 h, 10 µM, compound concentration 10 uM, replicate 2

`CCN1CCN(Cc2ccc(Nc3ncc(F)c(-c4cc(F)c5nc(C)n(C(C)C)c5c4)n3)nc2)CC1.CS(=O)(=O)O` was tested, and the “Population Apoptotic (%)” value [1] was 60%, the “Population Fragmented Nuclei (%)” value [1] was 17% and the “Population Healthy Nuclei (%)” value [1] was 19%. The “Population Hoechst High Intensity Objects (%)” value [1] was 17%, the “Population Membrane Permeable-Phenotype (%)” value [1] was 0% and the “Population Mitochondria Different-Phenotype (%)” value [1] was 94%. The “Population Mitotic Cells (%)” value [1] was 40%, the “Population Normal (%)” value [1] was 82% and the “Population Pyknosed Nuclei (%)” value [1] was 63%. The “Population Tubulin-Different-Phenotype (%)” value [1] was 92%, the “Total Cell Count” value [1] was 249 and the “Population Apoptotic (%)” value [2] was 40%. The “Population Fragmented Nuclei (%)” value [2] was 7%, the “Population Healthy Nuclei (%)” value [2] was 27% and the “Population Hoechst High Intensity Objects (%)” value [2] was 4%. For the same compound, the “Population Membrane Permeable-Phenotype (%)” value [2] was 14%, the “Population Mitochondria Different-Phenotype (%)” value [2] was 83% and the “Population Mitotic Cells (%)” value [2] was 59%. For the same compound, the “Population Normal (%)” value [2] was 95%, the “Population Pyknosed Nuclei (%)” value [2] was 64% and the “Population Tubulin-Different-Phenotype (%)” value [2] was 81%. For the same compound, the “Total Cell Count” value [2] was 181, the “Population Apoptotic (%)” value [3] was 74% and the “Population Fragmented Nuclei (%)” value [3] was 14%. For the same compound, the “Population Healthy Nuclei (%)” value [3] was 1%, the “Population Hoechst High Intensity Objects (%)” value [3] was 25% and the “Population Membrane Permeable-Phenotype (%)” value [3] was 0%. The “Population Mitochondria Different-Phenotype (%)” value [3] was 33%, the “Population Mitotic Cells (%)” value [3] was 25% and the “Population Normal (%)” value [3] was 74%. The “Population Pyknosed Nuclei (%)” value [3] was 84%, the “Population Tubulin-Different-Phenotype (%)” value [3] was 66% and the “Total Cell Count” value [3] was 289. For the same compound, the “Population Apoptotic (%)” value [4] was 62%, the “Population Fragmented Nuclei (%)” value [4] was 12% and the “Population Healthy Nuclei (%)” value [4] was 25%. For the same compound, the “Population Hoechst High Intensity Objects (%)” value [4] was 21%, the “Population Membrane Permeable-Phenotype (%)” value [4] was 2% and the “Population Mitochondria Different-Phenotype (%)” value [4] was 79%. For the same compound, the “Population Mitotic Cells (%)” value [4] was 37%, the “Population Normal (%)” value [4] was 79% and the “Population Pyknosed Nuclei (%)” value [4] was 62%. The “Population Tubulin-Different-Phenotype (%)” value [4] was 97%, the “Total Cell Count” value [4] was 219 and the “Population Apoptotic (%)” value [5] was 63%. For the same compound, the “Population Fragmented Nuclei (%)” value [5] was 19%, the “Population Healthy Nuclei (%)” value [5] was 32% and the “Population Hoechst High Intensity Objects (%)” value [5] was 18%. For the same compound, the “Population Membrane Permeable-Phenotype (%)” value [5] was 0%, the “Population Mitochondria Different-Phenotype (%)” value [5] was 100% and the “Population Mitotic Cells (%)” value [5] was 36%. For the same compound, the “Population Normal (%)” value [5] was 81%, the “Population Pyknosed Nuclei (%)” value [5] was 47% and the “Population Tubulin-Different-Phenotype (%)” value [5] was 95%. The “Total Cell Count” value [5] was 253, the “Population Apoptotic (%)” value [6] was 51% and the “Population Fragmented Nuclei (%)” value [6] was 5%. For the same compound, the “Population Healthy Nuclei (%)” value [6] was 45%, the “Population Hoechst High Intensity Objects (%)” value [6] was 5% and the “Population Membrane Permeable-Phenotype (%)” value [6] was 2%. For the same compound, the “Population Mitochondria Different-Phenotype (%)” value [6] was 88%, the “Population Mitotic Cells (%)” value [6] was 48% and the “Population Normal (%)” value [6] was 94%. For the same compound, the “Population Pyknosed Nuclei (%)” value [6] was 48%, the “Population Tubulin-Different-Phenotype (%)” value [6] was 94% and the “Total Cell Count” value [6] was 201. For the same compound, the “Population Apoptotic (%)” value [7] was 72%, the “Population Fragmented Nuclei (%)” value [7] was 23% and the “Population Healthy Nuclei (%)” value [7] was 0%. For the same compound, the “Population Hoechst High Intensity Objects (%)” value [7] was 23%, the “Population Membrane Permeable-Phenotype (%)” value [7] was 0% and the “Population Mitochondria Different-Phenotype (%)” value [7] was 0%. The “Population Mitotic Cells (%)” value [7] was 27%, the “Population Normal (%)” value [7] was 76% and the “Population Pyknosed Nuclei (%)” value [7] was 76%. For the same compound, the “Population Tubulin-Different-Phenotype (%)” value [7] was 0%, the “Total Cell Count” value [7] was 287 and the “Population Apoptotic (%)” value [8] was 79%. The “Population Fragmented Nuclei (%)” value [8] was 4%, the “Population Healthy Nuclei (%)” value [8] was 18% and the “Population Hoechst High Intensity Objects (%)” value [8] was 21%. For the same compound, the “Population Membrane Permeable-Phenotype (%)” value [8] was 3%, the “Population Mitochondria Different-Phenotype (%)” value [8] was 93% and the “Population Mitotic Cells (%)” value [8] was 20%. For the same compound, the “Population Normal (%)” value [8] was 78%, the “Population Tubulin-Different-Phenotype (%)” value [8] was 93% and the “Total Cell Count” value [8] was 213. For the same compound, the “Population Apoptotic (%)” value [9] was 58%, the “Population Fragmented Nuclei (%)” value [9] was 29% and the “Population Healthy Nuclei (%)” value [9] was 28%. For the same compound, the “Population Hoechst High Intensity Objects (%)” value [9] was 17%, the “Population Membrane Permeable-Phenotype (%)” value [9] was 0% and the “Population Mitochondria Different-Phenotype (%)” value [9] was 81%. For the same compound, the “Population Mitotic Cells (%)” value [9] was 41%, the “Population Normal (%)” value [9] was 82% and the “Population Pyknosed Nuclei (%)” value [9] was 42%. The “Population Tubulin-Different-Phenotype (%)” value [9] was 89%, the “Total Cell Count” value [9] was 254 and the “Population Apoptotic (%)” value [10] was 62%. The “Population Fragmented Nuclei (%)” value [10] was 9%, the “Population Healthy Nuclei (%)” value [10] was 65% and the “Population Hoechst High Intensity Objects (%)” value [10] was 6%. For the same compound, the “Population Membrane Permeable-Phenotype (%)” value [10] was 1%, the “Population Mitochondria Different-Phenotype (%)” value [10] was 71% and the “Population Mitotic Cells (%)” value [10] was 37%. The “Population Normal (%)” value [10] was 93%, the “Population Pyknosed Nuclei (%)” value [10] was 24% and the “Population Tubulin-Different-Phenotype (%)” value [10] was 93%. For the same compound, the “Total Cell Count” value [10] was 243, the “Population Apoptotic (%)” value [11] was 80% and the “Population Fragmented Nuclei (%)” value [11] was 27%. For the same compound, the “Population Healthy Nuclei (%)” value [11] was 0%, the “Population Hoechst High Intensity Objects (%)” value [11] was 27% and the “Population Membrane Permeable-Phenotype (%)” value [11] was 100%. For the same compound, the “Population Mitochondria Different-Phenotype (%)” value [11] was 100%, the “Population Mitotic Cells (%)” value [11] was 19% and the “Population Normal (%)” value [11] was 72%. The “Population Pyknosed Nuclei (%)” value [11] was 72%, the “Population Tubulin-Different-Phenotype (%)” value [11] was 0% and the “Total Cell Count” value [11] was 291. The “Population Apoptotic (%)” value [12] was 83%, the “Population Fragmented Nuclei (%)” value [12] was 10% and the “Population Healthy Nuclei (%)” value [12] was 11%. For the same compound, the “Population Hoechst High Intensity Objects (%)” value [12] was 28%, the “Population Membrane Permeable-Phenotype (%)” value [12] was 11% and the “Population Mitochondria Different-Phenotype (%)” value [12] was 94%. The “Population Mitotic Cells (%)” value [12] was 16%, the “Population Normal (%)” value [12] was 71% and the “Population Pyknosed Nuclei (%)” value [12] was 77%. For the same compound, the “Population Tubulin-Different-Phenotype (%)” value [12] was 88% and the “Total Cell Count” value [12] was 202.
